The M2OR odorant receptor database
Positions count from the first letter of the chain named.

Assays:
Settings in all cases: stereoisomer not certain
OR2A1 (Homo sapiens) = biological target: T1, OR2A1 (Homo sapiens) (UniProt Q8NGT9)
T1 sequence (whole entry): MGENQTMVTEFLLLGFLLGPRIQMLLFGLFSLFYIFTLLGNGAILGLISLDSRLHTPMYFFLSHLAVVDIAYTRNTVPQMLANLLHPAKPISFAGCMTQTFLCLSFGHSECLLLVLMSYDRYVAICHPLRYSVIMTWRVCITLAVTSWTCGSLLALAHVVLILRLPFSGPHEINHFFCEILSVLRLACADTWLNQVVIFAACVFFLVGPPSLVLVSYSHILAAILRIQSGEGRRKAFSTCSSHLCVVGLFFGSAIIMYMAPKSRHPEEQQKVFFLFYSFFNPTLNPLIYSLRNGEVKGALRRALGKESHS
Outline: (§1)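 Each entry records the cell line, G-protein, co-transfected protein and tags used. Methods varied with the source, often transient luciferase assays in mammalian cell lines. A receptor–molecule pair is called responsive (active) if the original authors judged its signal statistically different from baseline and non-responsive (inactive) otherwise.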

OR1L3 (Homo sapiens) = biological target: T2, OR1L3 (Homo sapiens) (UniProt Q8NH93)
T2 sequence (whole entry): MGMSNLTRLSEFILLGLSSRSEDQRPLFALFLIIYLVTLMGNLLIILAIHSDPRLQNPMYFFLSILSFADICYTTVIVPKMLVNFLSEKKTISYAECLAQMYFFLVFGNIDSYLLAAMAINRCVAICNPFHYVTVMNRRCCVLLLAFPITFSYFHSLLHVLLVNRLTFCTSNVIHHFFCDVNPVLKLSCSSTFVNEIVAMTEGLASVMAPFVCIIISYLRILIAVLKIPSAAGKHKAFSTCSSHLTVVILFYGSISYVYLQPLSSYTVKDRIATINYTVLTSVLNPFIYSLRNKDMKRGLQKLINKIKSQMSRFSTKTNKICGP
Outline: as §1

OR1L4 (Homo sapiens) = biological target: T3, OR1L4 (Homo sapiens) (UniProt Q8NGR5)
T3 sequence (whole entry): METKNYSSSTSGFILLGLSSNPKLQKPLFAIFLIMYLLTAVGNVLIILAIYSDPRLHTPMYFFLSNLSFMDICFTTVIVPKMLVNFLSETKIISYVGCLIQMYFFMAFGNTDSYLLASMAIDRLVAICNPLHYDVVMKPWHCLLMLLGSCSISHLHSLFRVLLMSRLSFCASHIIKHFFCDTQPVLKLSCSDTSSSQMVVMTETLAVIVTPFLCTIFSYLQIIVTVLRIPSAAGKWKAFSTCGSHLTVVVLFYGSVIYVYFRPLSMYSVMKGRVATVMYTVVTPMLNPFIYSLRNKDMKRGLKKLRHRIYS
Outline: as §1

OR1L6 (Homo sapiens) = biological target: T4, OR1L6 (Homo sapiens) (UniProt Q8NGR2)
T4 sequence (whole entry): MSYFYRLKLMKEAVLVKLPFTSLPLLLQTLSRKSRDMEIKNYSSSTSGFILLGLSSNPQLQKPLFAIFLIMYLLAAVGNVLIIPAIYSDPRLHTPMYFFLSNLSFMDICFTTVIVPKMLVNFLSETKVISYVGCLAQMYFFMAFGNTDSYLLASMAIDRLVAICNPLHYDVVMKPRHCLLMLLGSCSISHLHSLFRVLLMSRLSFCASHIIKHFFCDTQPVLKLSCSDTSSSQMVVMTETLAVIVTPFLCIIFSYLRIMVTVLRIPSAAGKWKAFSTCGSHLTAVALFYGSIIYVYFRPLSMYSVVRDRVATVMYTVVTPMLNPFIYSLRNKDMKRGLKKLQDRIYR
Outline: as §1

OR1L8 (Homo sapiens) = biological target: T5, OR1L8 (Homo sapiens) (UniProt Q8NGR8)
T5 sequence (whole entry): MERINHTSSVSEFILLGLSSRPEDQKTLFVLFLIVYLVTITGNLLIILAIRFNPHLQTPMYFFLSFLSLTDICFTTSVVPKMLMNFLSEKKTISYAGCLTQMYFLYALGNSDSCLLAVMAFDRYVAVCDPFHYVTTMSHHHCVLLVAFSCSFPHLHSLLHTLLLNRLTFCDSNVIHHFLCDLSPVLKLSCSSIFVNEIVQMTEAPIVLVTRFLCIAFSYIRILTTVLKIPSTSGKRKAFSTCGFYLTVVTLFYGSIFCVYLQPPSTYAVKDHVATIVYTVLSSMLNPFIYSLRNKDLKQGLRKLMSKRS
Outline: as §1

OR1M1 (Homo sapiens) = biological target: T6, OR1M1 (Homo sapiens) (UniProt Q8NGA1)
T6 sequence (whole entry): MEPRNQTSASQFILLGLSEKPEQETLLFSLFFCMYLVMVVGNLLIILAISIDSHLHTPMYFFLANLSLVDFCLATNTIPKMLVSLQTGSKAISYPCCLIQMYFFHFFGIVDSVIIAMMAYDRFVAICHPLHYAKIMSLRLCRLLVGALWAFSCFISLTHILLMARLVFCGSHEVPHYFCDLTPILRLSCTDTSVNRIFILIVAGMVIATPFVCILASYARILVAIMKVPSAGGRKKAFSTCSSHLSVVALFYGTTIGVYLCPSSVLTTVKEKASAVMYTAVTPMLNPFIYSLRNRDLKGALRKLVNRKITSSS
Outline: as §1

OR1N1 (Homo sapiens) = biological target: T7, OR1N1 (Homo sapiens) (UniProt Q8NGS0)
T7 sequence (whole entry): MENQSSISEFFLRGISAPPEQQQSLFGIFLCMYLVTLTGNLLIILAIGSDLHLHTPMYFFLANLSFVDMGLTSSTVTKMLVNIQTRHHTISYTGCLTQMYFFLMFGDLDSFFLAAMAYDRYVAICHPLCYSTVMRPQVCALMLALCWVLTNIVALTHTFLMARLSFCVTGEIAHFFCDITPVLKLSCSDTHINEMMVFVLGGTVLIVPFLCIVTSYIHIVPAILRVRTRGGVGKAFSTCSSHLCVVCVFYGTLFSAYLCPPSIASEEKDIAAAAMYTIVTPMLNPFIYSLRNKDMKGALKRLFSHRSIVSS
Outline: as §1

OR1N2 = tested on: T8, OR1N2
T8 sequence (whole entry): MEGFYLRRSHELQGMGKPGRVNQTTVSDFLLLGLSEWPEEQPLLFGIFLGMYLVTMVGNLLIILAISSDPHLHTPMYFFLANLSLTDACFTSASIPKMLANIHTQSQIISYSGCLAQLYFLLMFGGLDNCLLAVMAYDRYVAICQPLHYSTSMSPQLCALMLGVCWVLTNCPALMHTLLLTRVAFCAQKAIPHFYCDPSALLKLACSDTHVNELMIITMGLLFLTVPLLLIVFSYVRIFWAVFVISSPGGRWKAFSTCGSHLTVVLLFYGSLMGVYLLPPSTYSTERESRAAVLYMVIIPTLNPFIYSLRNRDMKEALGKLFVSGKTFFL
Outline: as §1

OR1P1 (Homo sapiens) = OR1P1 (Homo sapiens) (UniProt Q8NH06)
OR1P1 (Homo sapiens), sequence (Q8NH06 whole entry K185A): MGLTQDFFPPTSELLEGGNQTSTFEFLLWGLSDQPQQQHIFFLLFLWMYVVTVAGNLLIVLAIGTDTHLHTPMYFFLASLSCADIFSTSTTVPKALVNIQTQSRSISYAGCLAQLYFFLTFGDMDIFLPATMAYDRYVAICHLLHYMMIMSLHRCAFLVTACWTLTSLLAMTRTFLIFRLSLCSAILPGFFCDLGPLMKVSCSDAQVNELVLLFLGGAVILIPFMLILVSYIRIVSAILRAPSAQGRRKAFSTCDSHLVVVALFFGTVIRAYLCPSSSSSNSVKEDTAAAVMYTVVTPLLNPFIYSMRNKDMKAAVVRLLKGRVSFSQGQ
Outline: as §1

OR1Q1 (Homo sapiens) = biological target: T9, OR1Q1 (Homo sapiens) (UniProt Q15612)
T9 sequence (whole entry): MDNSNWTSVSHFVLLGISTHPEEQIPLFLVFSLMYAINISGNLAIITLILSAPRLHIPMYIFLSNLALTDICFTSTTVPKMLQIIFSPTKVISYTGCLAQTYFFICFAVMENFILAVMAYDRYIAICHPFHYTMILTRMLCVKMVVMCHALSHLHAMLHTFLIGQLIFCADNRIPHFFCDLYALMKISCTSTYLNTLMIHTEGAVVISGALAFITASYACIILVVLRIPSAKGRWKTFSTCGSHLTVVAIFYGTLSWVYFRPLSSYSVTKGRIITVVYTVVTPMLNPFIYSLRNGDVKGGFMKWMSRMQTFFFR
Outline: as §1

OR1S1 (Homo sapiens) = biological target: T10, OR1S1 (Homo sapiens) (UniProt Q8NH92)
T10 sequence (whole entry): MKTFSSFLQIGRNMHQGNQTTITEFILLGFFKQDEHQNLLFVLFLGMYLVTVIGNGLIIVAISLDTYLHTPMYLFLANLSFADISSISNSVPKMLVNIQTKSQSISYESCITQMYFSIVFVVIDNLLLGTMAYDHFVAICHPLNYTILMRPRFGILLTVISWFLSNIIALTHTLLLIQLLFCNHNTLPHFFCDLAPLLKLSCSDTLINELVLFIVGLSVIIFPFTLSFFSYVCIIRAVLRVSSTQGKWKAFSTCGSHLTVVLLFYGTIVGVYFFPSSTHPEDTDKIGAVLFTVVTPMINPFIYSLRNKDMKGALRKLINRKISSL
Outline: as §1

OR1S2 (Homo sapiens) = biological target: T11, OR1S2 (Homo sapiens) (UniProt Q8NGQ3)
T11 sequence (whole entry): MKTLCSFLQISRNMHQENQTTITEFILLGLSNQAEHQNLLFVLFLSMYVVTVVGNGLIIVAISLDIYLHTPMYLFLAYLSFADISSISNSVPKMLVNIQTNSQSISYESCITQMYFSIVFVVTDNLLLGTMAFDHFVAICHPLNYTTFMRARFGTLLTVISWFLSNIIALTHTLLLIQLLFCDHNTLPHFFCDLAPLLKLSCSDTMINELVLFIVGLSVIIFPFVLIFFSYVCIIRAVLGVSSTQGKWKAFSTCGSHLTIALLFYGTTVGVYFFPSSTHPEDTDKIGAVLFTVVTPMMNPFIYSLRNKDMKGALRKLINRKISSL
Outline: as §1

OR1L4 = tested on: T12, OR1L4
T12 sequence (whole entry): T3 sequence (whole entry) with G234R
Outline: as §1

OR1L6 = tested on: T13, OR1L6
T13 sequence (whole entry): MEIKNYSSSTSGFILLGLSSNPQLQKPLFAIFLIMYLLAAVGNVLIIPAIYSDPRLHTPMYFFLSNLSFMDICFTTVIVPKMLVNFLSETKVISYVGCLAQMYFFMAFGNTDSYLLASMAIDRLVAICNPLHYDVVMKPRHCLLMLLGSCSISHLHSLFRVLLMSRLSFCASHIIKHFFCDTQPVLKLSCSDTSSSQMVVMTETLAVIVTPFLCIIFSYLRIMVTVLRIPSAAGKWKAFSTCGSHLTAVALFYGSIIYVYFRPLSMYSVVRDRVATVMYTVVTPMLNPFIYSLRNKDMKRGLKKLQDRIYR
Outline: as §1

OR1L8 T27P R211P = tested on: T14, OR1L8 T27P R211P
T14 sequence (whole entry): T5 sequence (whole entry) with T27P, R211P
Outline: as §1

OR1N2 W37R = tested on: T15, OR1N2 W37R
T15 sequence (whole entry): T8 sequence (whole entry) with W37R
Outline: as §1

OR1Q1 = tested on: T16, OR1Q1
T16 sequence (whole entry): T9 sequence (whole entry) with Q24R, I163M
Outline: as §1

OR1S2 E17G = tested on: T17, OR1S2 E17G
T17 sequence (whole entry): T11 sequence (whole entry) with E17G
Outline: as §1

OR1S2 V225T G240R = tested on: T18, OR1S2 V225T G240R
T18 sequence (whole entry): T11 sequence (whole entry) with V225T, G240R
Outline: as §1

OR2A1 S168C = tested on: T19, OR2A1 S168C
T19 sequence (whole entry): T1 sequence (whole entry) with S168C
Outline: as §1

Measured: odorant receptor agonist call

CCCCCCCCO
inactive: OR2A1 (Homo sapiens)

CC(=O)c1c(C)c([N+](=O)[O-])c(C(C)(C)C)c([N+](=O)[O-])c1C
inactive: OR1L3 (Homo sapiens) | OR1L4 (Homo sapiens) | OR1L6 (Homo sapiens) | OR1L8 (Homo sapiens) | OR1M1 (Homo sapiens) | OR1N1 (Homo sapiens) | OR1N2 | OR1P1 (Homo sapiens) | OR1Q1 (Homo sapiens) | OR1S1 (Homo sapiens) | OR1S2 (Homo sapiens) | OR2A1 (Homo sapiens)

CCCCCCCCCCCCCCCC(=O)OCC
inactive: OR2A1 (Homo sapiens)

CCCCCCCCCCCC(=O)OCC
inactive: OR2A1 (Homo sapiens)

CC1=C(O)C(=O)C(C)O1 (centres undefined)
inactive: OR1L3 (Homo sapiens) | OR1L4 (Homo sapiens) | OR1L4 | OR1L6 | OR1L8 (Homo sapiens) | OR1L8 T27P R211P | OR1M1 (Homo sapiens) | OR1N1 (Homo sapiens) | OR1N2 W37R | OR1N2 | OR1Q1 (Homo sapiens) | OR1Q1 | OR1S1 (Homo sapiens) | OR1S2 (Homo sapiens) | OR1S2 E17G | OR1S2 V225T G240R | OR2A1 (Homo sapiens) | OR2A1 S168C

CC(C=O)Cc1ccc(C(C)(C)C)cc1 (centres undefined)
inactive: OR2A1 (Homo sapiens)

CC(C)=CCCC(C)=CCO
inactive: OR1L3 (Homo sapiens) | OR2A1 (Homo sapiens)

CC1=NC(C)C(C)S1 (centres undefined)
inactive: OR1L3 (Homo sapiens) | OR1L4 (Homo sapiens) | OR1L4 | OR1L6 | OR1L8 (Homo sapiens) | OR1L8 T27P R211P | OR1M1 (Homo sapiens) | OR1N1 (Homo sapiens) | OR1N2 W37R | OR1N2 | OR1Q1 (Homo sapiens) | OR1Q1 | OR1S1 (Homo sapiens) | OR1S2 (Homo sapiens) | OR1S2 E17G | OR1S2 V225T G240R | OR2A1 (Homo sapiens) | OR2A1 S168C
